Source: ChEMBL document CHEMBL1130323, “Synthesis and anti-HIV activity of novel N-1 side chain-modified analogs of 1-[(2-hydroxyethoxy)methyl]-6-(phenylthio)thymine (HEPT)” (J Med Chem, 1997)

What was measured:
MT4 = test: Effective concentration required to achieve 50% inhibition of HIV-1 multiplication in human T-4 lymphoblastoid cell line MT-4 IIIB; format: functional, cell-based
How it was run: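 MT-4 cells infected with 50 TCID50 of HIV-1 IIIB and allowed 30 min adsorption, then washed. Cells were cultured with graded compound concentrations for 5 days. Protection from virus-induced cytopathogenicity was read by MTT reduction to formazan (OD 540 nm). IC50 was taken from a median effect plot. Means of at least two separate experiments.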

[1] = Concentration which reduces the cell viability by 50% (CEM-SS / MT-4); format: functional; conditions: Homo sapiens
How it was run: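 Cytotoxicity measured on uninfected CEM-SS or MT-4 cells by MTT assay in the same experiment as the antiviral test, with cells cultured with graded compound concentrations for 5 days. Formazan read as OD at 540 nm. CC50 is the concentration reducing viability by 50%, calculated from a median effect plot. Means of at least two separate experiments.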

CEM-SS = test: Effective concentration required to achieve 50% inhibition of HIV-1 multiplication in human T-4 lymphoblastoid cell line CEM-SS/LAI; format: functional, cell-based
How it was run: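 CEM-SS cells infected with 100 TCID50 of HIV-1 Lai and allowed 30 min adsorption, then free virus was washed off. Cells were cultured with graded compound concentrations for 5 days. Virus production was read as reverse transcriptase activity of virions in culture supernatants. IC50 was taken from a median effect plot. Means of at least two separate experiments.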

IC50 (CEM-SS)	Compound	IC50 (MT4)	CC50 [1]
> 10000 nM	Cc1c(Sc2ccccc2)n(COCCNC(=O)CCP(=O)(O)O)c(=O)[nH]c1=O	> 10000 nM	> 1000 nM
> 100000 nM	Cc1c(Sc2ccccc2)n(COCCNC(=O)CNCP(=O)(O)O)c(=O)[nH]c1=O	> 100000 nM	> 1000 nM
–	CCc1c(Sc2ccccc2)n(COCc2ccccc2)c(=O)[nH]c1=O	5.9 nM	–
230 nM	Cc1c(Sc2ccccc2)n(C/C=C/c2ccccc2)c(=O)[nH]c1=O	2500 nM	> 1000 nM
> 1000 nM	Cc1c(Sc2ccccc2)n(C/C=C/c2cc3ccccc3o2)c(=O)[nH]c1=O	> 1000 nM	> 1000 nM
16 nM	CCc1c(Sc2ccccc2)n(C/C=C/c2ccccc2)c(=O)[nH]c1=O	190 nM	> 1000 nM
2200 nM	Cc1c(Sc2ccccc2)n(COCCI)c(=O)[nH]c1=O	> 10000 nM	> 1000 nM
–	CCc1c(Sc2cc(C)cc(C)c2)n(COCc2ccccc2)c(=O)[nH]c1=O	3.2 nM	–
28 nM	CCc1c(Sc2cc(C)cc(C)c2)n(C/C=C/c2cccs2)c(=O)[nH]c1=O	40 nM	> 1000 nM
11400 nM	Cc1c(Sc2ccccc2)n(COCCNC(=O)CCCl)c(=O)[nH]c1=O	40000 nM	> 1000 nM
> 100000 nM	Cc1c(Sc2ccccc2)n(COCCN2CCOCC2)c(=O)[nH]c1=O	> 100000 nM	> 1000 nM
> 1000 nM	Cc1c(Sc2ccccc2)n(C/C=C/C2CCCCC2)c(=O)[nH]c1=O	> 1000 nM	> 1000 nM
140 nM	Cc1c(Sc2ccccc2)n(C/C=C/c2cccs2)c(=O)[nH]c1=O	> 1000 nM	> 1000 nM
> 1000 nM	Cc1c(Sc2ccccc2)n(COCCN(C(=O)c2ccccc2)C(=O)c2ccccc2)c(=O)[nH]c1=O	> 1000 nM	> 1000 nM
90 nM	Cc1c(Sc2ccccc2)n(COCc2ccccc2)c(=O)[nH]c1=O	740 nM	> 1000 nM
940 nM	CCc1c(Sc2ccccc2)n(C/C=C/c2ccc([N+](=O)[O-])s2)c(=O)[nH]c1=O	> 1000 nM	> 1000 nM
> 10000 nM	Cc1c(Sc2ccccc2)n(COCCNC(=O)c2ccccc2)c(=O)[nH]c1=O	> 10000 nM	> 1000 nM
8 nM	CCc1c(Sc2ccccc2)n(C/C=C/c2cccs2)c(=O)[nH]c1=O	80 nM	> 1000 nM

IC50 (CEM-SS)	Compound	IC50 (MT4)	CC50 [1]
8 nM	CCc1c(Sc2ccccc2)n(C/C=C/c2ccco2)c(=O)[nH]c1=O	170 nM	> 1000 nM
> 10000 nM	Cc1c(Sc2ccccc2)n(COCCN2CCNCC2)c(=O)[nH]c1=O	> 10000 nM	> 1000 nM
55 nM	Cc1c(Sc2ccccc2)n(COCCNc2ccccc2)c(=O)[nH]c1=O	1000 nM	> 1000 nM
31000 nM	Cc1c(Sc2ccccc2)n(COCCN)c(=O)[nH]c1=O	–	> 1000 nM
> 1000 nM	Cc1c(Sc2ccccc2)n(C/C=C/c2ccc([N+](=O)[O-])s2)c(=O)[nH]c1=O	> 1000 nM	> 1000 nM
830 nM	Cc1c(Sc2ccccc2)n(COCCSc2ccccn2)c(=O)[nH]c1=O	> 1000 nM	> 1000 nM
31 nM	CCc1c(Sc2cc(C)cc(C)c2)n(C/C=C/c2ccccc2)c(=O)[nH]c1=O	–	> 1000 nM
27500 nM	Cc1c(Sc2ccccc2)n(COCCN(CC#N)CC#N)c(=O)[nH]c1=O	> 100000 nM	> 1000 nM
10 nM	CCc1c(Sc2cc(C)cc(C)c2)n(C/C=C/c2ccco2)c(=O)[nH]c1=O	40 nM	> 1000 nM
330 nM	Cc1c(Sc2ccccc2)n(C/C=C/c2ccco2)c(=O)[nH]c1=O	> 1000 nM	> 1000 nM
760 nM	Cc1c(Sc2ccccc2)n(COCCBr)c(=O)[nH]c1=O	2800 nM	> 1000 nM
38 nM	CCc1c(Sc2ccccc2)n(C/C=C/c2cc3ccccc3o2)c(=O)[nH]c1=O	> 1000 nM	> 1000 nM
8750 nM	Cc1c(Sc2ccccc2)n(COCCN(c2ccccc2)c2ccccc2)c(=O)[nH]c1=O	> 10000 nM	> 1000 nM
> 1000 nM	Cc1c(Sc2ccccc2)n(COCCSc2ccccc2)c(=O)[nH]c1=O	–	> 1000 nM
150 nM	Cc1c(Sc2ccccc2)n(C/C=C/c2cccnc2)c(=O)[nH]c1=O	100 nM	> 1000 nM
440 nM	Cc1c(Sc2ccccn2)n(COCCSc2ccccn2)c(=O)[nH]c1=O	8000 nM	> 1000 nM
1000 nM	Cc1c(Sc2ccccn2)n(COCCSc2ccccc2)c(=O)[nH]c1=O	> 1000 nM	> 1000 nM
2000 nM	Cc1c(Sc2ccccc2)n(COCCO)c(=O)[nH]c1=O [HEPT]	11000 nM	> 1000 nM
